ChEMBL document CHEMBL1137162, “The development of novel inhibitors of tumor necrosis factor-alpha (TNF-alpha) production based on substituted [5,5]-bicyclic pyrazolones” (Bioorg Med Chem Lett, 2004)

Key:
THP-1 = assay: inhibitory potency against human Tumor necrosis factor, alpha production in THP-1cells; assay type: functional, cell-based
Summary of the method: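 Human monocytic THP-1 cells (2.0 × 10^5/well), duplicate cultures, preincubated 15 min with or without inhibitor over a concentration range, then stimulated with LPS (2 μg/mL). TNF-α released measured by ELISA 4 h after stimulation; cell viability after the 4 h incubation checked by MTS assay.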

Rattus norvegicus = assay: Percent reduction in joint damage as compared to the control at 25 mg/Kg; assay type: functional
Summary of the method: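 Rat iodoacetate osteoarthritis model; groups of 15 animals dosed orally BID (~every 12 h) for 7 days at 25 mg/kg or vehicle (2.5 mL/kg). Sacrifice on day 22; left joint disarticulated, fixed in 10% formalin 24–48 h, tibial cartilage surface imaged by image analysis. Joint damage expressed as % reduction versus vehicle; significance at P < 0.05.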

Row | Structure (SMILES) | IC50 (THP-1) [nM] | Reduction (Rattus norvegicus) [%]
1 | Cc1ccccc1CNc1nccc(-c2c(-c3ccc(F)cc3)c(=O)n3n2CC2(C3)OCCO2)n1 | 19 | –
2 | O=c1c(-c2ccc(F)cc2)c(-c2ccnc(NCc3ccccc3C(F)(F)F)n2)n2n1CC1(C2)OCCO1 | 17 | –
3 | O=c1c(-c2ccc(F)cc2)c(-c2ccnc(Oc3ccccc3)n2)n2n1CC(N1CCCC1)C2 (stereo not drawn) | 327 | –
4 | COC[C@H](C)Nc1nccc(-c2c(-c3ccc(F)cc3)c(=O)n3n2CC2(C3)OCCO2)n1 | 36 | 17
5 | CN(C)C1Cn2c(-c3ccnc(Oc4ccccc4)n3)c(-c3ccc(F)cc3)c(=O)n2C1 (stereo not drawn) | 177 | –
6 | O=c1c(-c2ccc(F)cc2)c(-c2ccnc(NCc3cccc(C(F)(F)F)c3)n2)n2n1CC1(C2)OCCO1 | 197 | –
7 | C[C@@H](Nc1nccc(-c2c(-c3ccc(F)cc3)c(=O)n3n2CC(O)C3)n1)c1ccccc1 (stereo partly drawn) | 5 | –
8 | O=c1c(-c2ccc(F)cc2)c(-c2ccnc(NCc3ccccc3)n2)n2n1CC1(C2)OCCO1 | 11 | –
9 | O=c1c(-c2ccc(F)cc2)c(-c2ccnc(Oc3ccccc3)n2)n2n1CC(N1CCOCC1)C2 (stereo not drawn) | 313 | –
10 | O=c1c(-c2ccc(F)cc2)c(-c2ccnc(NCc3ccccc3)n2)n2n1CC1(C2)OCCCO1 | 31 | –
11 | O=c1c(-c2ccc(F)cc2)c(-c2ccnc(NCc3ccc(F)cc3)n2)n2n1CC1(C2)OCCCO1 | 630 | –
12 | O=c1c(-c2ccc(F)cc2)c(-c2ccnc(Oc3ccccc3)n2)n2n1CC1(C2)OCCO1 | 38 | –
13 | C[C@H](Nc1nccc(-c2c(-c3ccc(F)cc3)c(=O)n3n2CC2(C3)OCCO2)n1)c1ccccc1 | 2 | 27
14 | O=c1c(-c2ccc(F)cc2)c(-c2ccnc(NCc3ccc(C(F)(F)F)cc3)n2)n2n1CC1(C2)OCCO1 | 1000 | –
15 | O=c1c(-c2ccc(F)cc2)c(-c2ccnc(NCc3ccncc3)n2)n2n1CC1(C2)OCCO1 | 1000 | –
16 | O=c1c(-c2ccc(F)cc2)c(-c2ccnc(Oc3ccccc3)n2)n2n1CC(N1CCNCC1)C2 (stereo not drawn) | 500 | –
17 | COC[C@H](C)Nc1nccc(-c2c(-c3ccc(F)cc3)c(=O)n3n2CC2(C3)OCCCO2)n1 | 36 | –

Row | Structure (SMILES) | IC50 (THP-1) [nM] | Reduction (Rattus norvegicus) [%]
18 | O=c1c(-c2ccc(F)cc2)c(-c2ccnc(NCc3cccnc3)n2)n2n1CC1(C2)OCCO1 | 427 | –
19 | Nc1ccc(CNc2nccc(-c3c(-c4ccc(F)cc4)c(=O)n4n3CC3(C4)OCCO3)n2)cc1 | 161 | –
20 | O=c1c(-c2ccc(F)cc2)c(-c2ccnc(NCc3cccc(F)c3)n2)n2n1CC1(C2)OCCO1 | 13 | –
21 | O=c1c(-c2ccc(F)cc2)c(-c2ccnc(NCc3ccc(F)cc3)n2)n2n1CC1(C2)OCCO1 | 290 | –
22 | COC(=O)OC1Cn2c(-c3ccnc(Oc4ccccc4)n3)c(-c3ccc(F)cc3)c(=O)n2C1 (stereo not drawn) | 181 | –
23 | Cc1cccc(CNc2nccc(-c3c(-c4ccc(F)cc4)c(=O)n4n3CC3(C4)OCCO3)n2)c1 | 40 | –
24 | Nc1ccccc1CNc1nccc(-c2c(-c3ccc(F)cc3)c(=O)n3n2CC2(C3)OCCO2)n1 | 101 | –
25 | C[C@H](Nc1nccc(-c2c(-c3ccc(F)cc3)c(=O)n3n2CC2(C3)OCCCO2)n1)c1ccccc1 | 12 | –
26 | Cc1ccc(CNc2nccc(-c3c(-c4ccc(F)cc4)c(=O)n4n3CC3(C4)OCCO3)n2)cc1 | 293 | –
27 | O=c1c(-c2ccc(F)cc2)c(-c2ccnc(Oc3ccccc3)n2)n2n1CC(N1CCCCC1)C2 (stereo not drawn) | 297 | –
28 | O=c1c(-c2ccc(F)cc2)c(-c2ccnc(NCc3ccccc3F)n2)n2n1CC1(C2)OCCO1 | 8 | –
29 | O=c1c(-c2ccc(F)cc2)c(-c2ccnc(NCc3ccccn3)n2)n2n1CC1(C2)OCCO1 | 148 | –
30 | C[C@H](Nc1nccc(-c2c(-c3ccc(F)cc3)c(=O)n3n2CC2(C3)OCCO2)n1)C(C)(C)O | 9 | 18
31 | O=c1c(-c2ccc(F)cc2)c(-c2ccnc(Oc3ccccc3)n2)n2n1CC1(C2)OCCCO1 | 69 | –
32 | COC[C@H](C)Nc1nccc(-c2c(-c3ccc(F)cc3)c(=O)n3n2CC(OC)C3)n1 (stereo partly drawn) | 13 | –
33 | COCC(C)Nc1nccc(-c2c(-c3ccc(F)cc3)c(=O)n3n2CC(OC)C3)n1 (racemic) | 15 | 28
34 | COCC(C)Nc1nccc(-c2c(-c3ccc(F)cc3)c(=O)n3n2CC(OC)C3)n1 (single isomer, unassigned) | 20 | –
